# Experimental data as given in ChEMBL document CHEMBL1129360, “Carbocyclic nucleosides as inhibitors of human tumor necrosis factor-alpha production: effects of the stereoisomers of (3-hydroxycyclopentyl)adenines” (J Med Chem, 1996).
# What was measured:
# [1] = organism: Homo sapiens; test: in vitro inhibitory activity was measured against interleukin-6 (IL-6) production; format: functional, organism-based
# Summary of the method: (§1)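 Human peripheral blood mononuclear cells from normal volunteers were separated by density gradient. Adherent monocyte/macrophages were kept after 1 h and lifted with RPMI-1640/0.2% EDTA/5% FCS. Compounds in PBS (0.16, 0.8, 4.0, 20.0, 100 µM) were added to the cells 15 min before LPS. Cells were incubated 18 h at 37 °C, 5% CO2. Supernatant TNF-α, IL-1β and IL-6 were measured by specific ELISA, giving IC50.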
# [2] = organism: Homo sapiens; test: in vitro inhibitory activity was measured against interleukin-1-beta (IL1-beta) production; format: functional; summary of the method: as §1
# [3] = system: Mus musculus; test: Protective effects against lethal injections of D-galactosamine sensitized Lipopolysaccharide challenged (LD100) CF1 mice (100 mg/kg IP in PBS); format: functional
# Summary of the method: (§2)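 Female CF1 mice were fasted overnight, then given compound at 100 mg/kg ip in PBS 1 h before an ip challenge of D-galactosamine (20 mg) plus S. enteritidis LPS (15-250 ng). The LPS LD100 was set for each shipment of mice, and the challenge was at LD100 or 3× LD100. Mice were refed after challenge and survival was scored at 8 h. PBS vehicle served as control.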
# [4] = system: Mus musculus; test: D-galactosamine sensitized mice were given 3 times the LD100 dose of LPS (100 mg/kg IP in PBS); format: functional; summary of the method: as §2
# [5] = organism: Homo sapiens; test: In vitro inhibitory activity was measured against tumor necrosis factor-alpha production; format: functional; summary of the method: as §1
SMILES,IC50 [1] [µM],IC50 [2] [µM],Survival [3] [%],Survival [4] [%],IC50 [5] [µM]
Nc1ncnc2c1ncn2[C@@H]1CC[C@@H](O)C1,> 100,76,100,100,9
Nc1ncnc2c1ncn2[C@H]1CC[C@@H](O)C1,> 100,> 100,88,0,40
Nc1ncnc2c1ncn2[C@H]1CC[C@H](O)C1,> 100,> 100,63,0,16
Nc1ncnc2c1ncn2[C@@H]1O[C@H](CO)[C@@H](O)[C@H]1O [ADENOSINE],> 100,> 100,0,0,6
Nc1ncnc2c1ncn2[C@@H]1CC[C@H](O)C1,> 100,> 100,50,0,18
CC(=O)CCCCn1c(=O)c2c(ncn2C)n(C)c1=O [PENTOXIFYLLINE],> 100,> 100,66,0,33
